# This excerpt belongs to a sample that is enriched for hits.
# Diaph inh CS: diaphorase inhibitors and chemical oxidizers, primary screen, counter-screen for diaphorase-coupled primary assays, biochemical, uHTS, resorufin fluorescence; diaphorase resazurin-to-resorufin fluorescence, NADH, 16 min; bacterial (C. kluyveri) enzyme, not human; inhibition, % at 20 µM; actives 0.69% (n = 190,000);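 active means primary screen inhibition at 20 µM above a set limit, cut at about 50% in these data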;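 further: plate controls were DMSO with full reaction for no effect and wells lacking NADH for full effect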
#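 Detection: fluorescence of resorufin formed from resazurin, Ex 544/Em 590 nm; test system: Clostridium kluyveri diaphorase enzyme; amount: 0.14 U/mL diaphorase, enzyme working solution; times: 16-min room-temperature incubation before reading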
# G6PDH CS: L. mesenteroides G6PDH inhibitors, counter-screen for G6PDH-coupled screening assays, biochemical, Leuconostoc mesenteroides enzyme | actives 0.12% (n = 200,000) | Purified L. mesenteroides G6PDH, diaphorase/resazurin coupled fluorescence, 45 min | AID 1020, 2008 | inhibition, % at 5 µM | glucose-6-phosphate dehydrogenase [Leuconostoc mesenteroides]
# PfG6PD inh: PfG6PD enzyme inhibitors, primary screen, biochemical, fluorescence intensity, uHTS. glucose-6-phosphate dehydrogenase-6-phosphogluconolactonase (Plasmodium falciparum 3D7). PfGluPho enzyme, NADPH resazurin-diaphorase fluorescence. inhibition, % at 20 µM. actives 0.78% (n = 350,000);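 active means inhibition reaching at least a set limit at 20 µM in the primary screen, cut at about 59% in these data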;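 further: 0% = DMSO wells with substrate and 100% = DMSO wells lacking glucose-6-phosphate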
# Redox H2O2 prof: compounds producing H2O2 with reducing agent – biochemical, NIH compound library profiling, artefact control for MLSCN library redox annotation, primary screen. DTT-dependent redox cycling H2O2, phenol red/HRP absorbance; 100% = 100 µM peroxide control, 0% = buffer. activation, % at 10 µM. actives 0.03% (n = 200,000). AID 878, 2007;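 active means activation of at least 50% relative to the plate's high and low controls in the primary single-dose screen; inactive means activation below 50%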;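 further: compound incubated with DTT at 0.8 mM final as the reducing agent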
# Diaphorase act: compounds boosting diaphorase resazurin reduction – biochemical, uHTS, resorufin fluorescence, counter-screen for diaphorase-coupled primary assays, primary screen. Diaphorase/resazurin coupled assay, 16 min; stronger effect = higher value; 1 = vehicle wells, 0 = NADH-free wells. activation factor at 20 µM. actives 0.005% (n = 190,000);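 active means diaphorase activity raised at least twofold by the compound at 20 µM; inactive means activation factor below 2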
#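 System – purified diaphorase enzyme from Clostridium kluyveri · Input – enzyme 0.07 U/mL final · Also added – final NADH 0.114 mM, resazurin 0.1 mM · Measured by – fluorescence of resorufin, 544 nm excitation, 590 nm emission · Timing – 16 min enzyme reaction, ambient temperature · Measure – resorufin increase flagging diaphorase activators or reducers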
# Lmaj promast: Leishmania major promastigote growth inhibition, primary screen | Leishmania major promastigotes, resazurin fluorescence viability | actives 9% (n = 200,000) | inhibition, % at 10 µM;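 further: promastigotes grown with compound for 44 hours at 28 °C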
# The depositor's hits bear a star; . = no result given. Unless noted, no stated cut-off is given here; in the data, active means inhibition above about 50%; inactive means the rest.
SMILES,Diaph inh CS,G6PDH CS,PfG6PD inh,Redox H2O2 prof,Diaphorase act,Lmaj promast
Cc1cccc(Cl)c1OCCCCn1ccnc1,2,0,-8,0,1,98*
Cc1ccc(-c2csc(NC(=O)c3cccc(S(=O)(=O)N4CCN(C)CC4)c3)n2)cc1,25,11,6,0,0.8,6
CN1CCN(C(c2cccc(C(F)(F)F)c2)c2nnnn2C(C)(C)C)CC1 (stereo not drawn),-3,-7,-4,2,1,-5
Cc1ccc2nc(NCc3ccccc3)[nH]c2c1,10,8,18,-1,0.9,65*
COc1ccc(CCNC(=S)NCc2cccs2)cc1OC,7,2,-3,1,0.9,1
O=c1c2cc(F)ccc2sn1-c1ccccc1,.,.,114*,.,.,.
CS(=O)(=O)N(CC(=O)Nc1ccc2c(c1)OCCO2)Cc1ccc(Cl)cc1,12,-4,-1,0,0.9,96*
Cc1ccc(S(=O)(=O)NCCC2(C(C)C)CCOC(C)(C)C2)cc1 (stereo not drawn),24,3,9,0,0.8,95*
COc1ccc(NC(=S)NC23CC4CC(CC(C4)C2)C3)cc1OC,.,.,1,.,.,.
OC(COc1ccc2c(c1)OCO2)CN1CCc2ccccc2C1 (stereo not drawn),22,-1,-2,2,0.8,74*
S=C(NC1CCCCC1)N1CCN(C/C=C/c2ccccc2)CC1,-1,12,2,-1,1,94*
CCN(CC)S(=O)(=O)c1ccc(C)c(NC(=S)NNC(=O)C2CC2)c1,-7,11,4,0,1.1,39
O=C(O)CC/C(=C\c1ccc(Cl)c([N+](=O)[O-])c1)c1nc2ccccc2s1,16,4,11,3,0.8,-5
COc1cccc(C(=O)NC2CC3CCCC(C2)N3Cc2ccc(C)cc2)c1 (stereo not drawn),.,.,1,.,.,.
CN(C(=O)CSc1nnc(COc2ccccc2F)n1N)C1CCS(=O)(=O)C1 (stereo not drawn),.,.,7,.,.,.
COCC(=O)Nc1ccc2c(c1)[C@@H]1C[C@H](CC(=O)OC)O[C@H](CO)[C@@H]1O2,.,.,-2,.,.,.
CC(C)(CNC(=S)NCCc1ccccc1)CNC(=S)NCCc1ccccc1,22,-12,28,0,0.8,95*
CCOC(=O)c1ccc(NC(=S)Nc2cccc(C)n2)cc1,6,9,-17,0,0.9,57*
Cc1cc(OCCn2ccnc2)cc(C(C)C)c1,18,-2,9,0,0.8,92*
O=C(NCCc1c[nH]c2ccccc12)C(=O)NCC1OCCN1S(=O)(=O)c1ccccc1 (stereo not drawn),12,3,-11,0,0.9,70*
COc1ccc(CCN2C(=O)CC(N3CCOCC3)C2=O)cc1 (stereo not drawn),3,2,-1,3,1,-2
COc1ccc(/C=N/N2CCN(c3ccccc3OC)CC2)cc1OC,12,-18,-1,1,0.9,-4
O=[N+]([O-])c1ccc(Nc2nc(N/N=C/c3cccc(F)c3)nc(N3CCCC3)n2)cc1,5,-79,5,0,1,36
COc1ccc2c(c1)Cc1sc(NC(=O)c3ccco3)nc1-2,27,14,13,-2,0.7,53*
Cc1ccc(-c2c(C(=O)NCc3ccc(F)cc3)oc(=O)c3ccccc23)cc1,28,3,9,0,0.7,74*
SMILES,Diaph inh CS,G6PDH CS,PfG6PD inh,Redox H2O2 prof,Diaphorase act,Lmaj promast
CCOCCCNC(=O)C(NC(=O)c1ccc(NC(C)=O)cc1)c1ccc(OC)cc1 (stereo not drawn),11,-4,-17,-1,0.9,-5
COC(=O)c1ccc(NC(=O)C2CCCN2S(=O)(=O)c2ccc(C)cc2)cc1 (stereo not drawn),6,1,5,-3,0.9,11
CC(C)Cc1nnc(NC(=O)CCC(=O)NC2CCCc3ccccc32)s1 (stereo not drawn),2,7,-20,1,1,96*
COc1ccc(-n2c(SCC(=O)Nc3ccc(C(=O)O)cc3)nnc2-c2ccccc2)cc1OC,.,.,-5,.,.,.
COc1ccccc1OCCn1cc(/C=C(\C#N)C(=O)NCc2cccs2)c2ccccc21,16,-15,-8,1,0.8,94*
Cc1cccc(NC(=S)NCCSc2ccc(Cl)cc2)c1,27,2,6,0,0.7,16
CCCOc1ccc(NC(=O)CC2C(=O)N(CC)C(=S)N2CCCN2CCN(Cc3ccccc3)CC2)cc1 (stereo not drawn),14,2,16,-1,0.9,99*
O=C(CN1C(=O)COc2ccc(S(=O)(=O)N3CCOCC3)cc21)NCc1ccccn1,.,.,-16,.,.,.
O=S(=O)(c1ccc2ccccc2c1)N1CCN(C2Cc3ccccc3C2)CC1,21,10,-2,1,0.8,86*
CCCn1c(O)c(N=NC(=O)c2ccco2)c2ccccc21,16,-4,7,-1,0.8,68*
Cc1nnc2sc(-c3cccc(NC(=O)c4ccc(-c5cccc(Cl)c5)o4)c3)nn12,.,.,.,-1,.,98*
CNC(=S)N1N=C(c2ccc(OC)cc2)CC1c1ccc(Cl)cc1Cl (stereo not drawn),8,15,20,1,0.9,100*
COc1ccc(-c2sc(Nc3ccc(F)c(F)c3F)nc2CCC(=O)NN)cc1,.,.,17,.,.,.
CCN(CC)S(=O)(=O)c1cc([N+](=O)[O-])ccc1NNC(=O)Nc1ccc(Cl)c(Cl)c1,23,-1,58,4,0.8,100*
O=[N+]([O-])c1ccc(Cl)c(CN2CCC(O)CC2)c1,12,0,-3,0,0.9,62*
O=S(=O)(NC1CCCCC1N1CCN(c2ccc(F)cc2)CC1)c1ccccc1 (stereo not drawn),.,.,12,.,.,.

# Screening results deposited in PubChem BioAssay by several laboratories.
